Measurements reported in PMC5161665 (Nature, 2016).
Peptide text beside a SMILES is read from it. * marks the point of attachment. Cbz = O=C(OCc1ccccc1)*

Legend:
T. cruzi epimastigotes = test: microbe, parasite or virus in culture; assay type: cell-based, Trypanosoma cruzi; conditions: for inhibition of T. cruzi epimastigote proliferation, potency: wild type epimastigotes
T. brucei (GVR35-VSL2) = test: Mouse model of stage II HAT; assay type: in vivo, Trypanosoma brucei; conditions: single ip dose 40 mg/kg
[1] = target: T1, PSMB4^I29M T. cruzi proteasome (Trypanosoma cruzi, UniProt Q4CU77+Q4D8U7, I29M); test: Proteasome proteolytic activities, PSMB4^I29M T. cruzi proteasome; assay type: biochemical; conditions: mean ± s.e.m., n=3
T1 sequence (Q4CU77 1-206 I29M): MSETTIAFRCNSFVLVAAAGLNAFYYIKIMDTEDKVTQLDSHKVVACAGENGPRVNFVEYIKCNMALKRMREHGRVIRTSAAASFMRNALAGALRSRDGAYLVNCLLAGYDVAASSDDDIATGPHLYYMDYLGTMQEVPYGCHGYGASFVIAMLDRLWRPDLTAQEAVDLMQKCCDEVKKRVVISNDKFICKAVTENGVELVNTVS
T1 sequence (Q4D8U7 111-311): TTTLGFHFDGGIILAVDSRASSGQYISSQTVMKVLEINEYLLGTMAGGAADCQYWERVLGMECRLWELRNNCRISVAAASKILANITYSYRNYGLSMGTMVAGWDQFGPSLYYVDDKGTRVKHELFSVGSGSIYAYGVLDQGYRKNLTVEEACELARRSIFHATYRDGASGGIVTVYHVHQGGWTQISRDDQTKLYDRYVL

[2] = tested on: ubiquitylated proteins in T. cruzi epimastigotes; test: Accumulation of ubiquitylated proteins in T. cruzi epimastigotes; assay type: cell-based; conditions: Trypanosoma cruzi, read-out: ubiquitylation EC50, T. cruzi epimastigotes
In short: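 T. cruzi epimastigotes were seeded at 1 × 10^7 cells/well in LIT medium and exposed to DMSO (0.2%) or a range of test compound concentrations for 2–12 h at 27 °C. Cells were pelleted, washed twice in PBS, and lysed for 20 min on ice in Tris pH 7.4/NaCl/1% CHAPS buffer with protease inhibitors and N-ethylmaleimide. Lysates were cleared at 21,000 g, 30 min, 4 °C.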

In the case of `CC(C)C[C@@H](C=O)NC(=O)[C@H](CC(C)C)NC(=O)[C@H](CC(C)C)NC(=O)OCc1ccccc1` [MG132] (Cbz-Leu-Leu-Leu-aldehyde), the “inhibition of T. cruzi epimastigote proliferation, potency” value (T. cruzi epimastigotes) is reported as “sub-micromolar potency”.

In the case of `CC(=O)NCC(=O)O.CC(=O)NCC(=O)O.N=C(N)c1ccc(N=NNc2ccc(C(=N)N)cc2)cc1` [diminazene aceturate], the “parasite clearance / recrudescence” value (T. brucei (GVR35-VSL2)) is reported as “did not prevent parasite recrudescence 21 days later” and the “parasites in the brain” value (T. brucei (GVR35-VSL2); ex vivo brain imaging) is reported as “parasites were clearly detected in the brains”.

`CC(C)C[C@H](NC(=O)[C@H](Cc1ccccc1)NC(=O)c1cnccn1)B(O)O` [bortezomib] showed an IC50 ([1]; IC50 caspase, caspase-like activity) of 540 ± 12 nM, an IC50 ([1]; IC50 chymotrypsin, chymotrypsin-like activity) of 260 ± 40 nM and an IC50 ([1]; IC50 trypsin, trypsin-like activity) of 1600 ± 58 nM. For the same compound, the EC50 [2] was 62 nM, the EC50 (T. cruzi epimastigotes; Trypanosoma cruzi, read-out: growth inhibition EC50 on T. cruzi epimastigotes) was 160 nM and the “inhibition of T. cruzi epimastigote proliferation, potency” value (T. cruzi epimastigotes) was “sub-micromolar potency”.
